Data set [1] relates to Rattus norvegicus. Kind of data set: Compound was tested for antiinflammatory activity in rats by carrageenam edema test after peroral administration of 200 mg/kg dose. Particulars: route oral. It is filed as functional. A digest of the protocol: (§1)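 CD-COBS rats, both sexes. The drug was given orally as a suspension in 1% acacia gum (10 mL/kg), then carrageenan foot edema was induced per Winter et al. Read-out was % inhibition of edema; N = 5 rats per group; Dunnet's test. "No significant effect" means inhibition below 15%.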

For data set [2], the system named is Rattus norvegicus. Briefly: Compound was tested for antiinflammatory activity in rats by adjuvant arthritis test after peroral administration of 50 mg/kg dose; no significant effect. It is filed as functional, organism-based. Also on record: dose 50 mg/kg.
For data set [3], the system named is Rattus norvegicus. Kind of data set: Compound was tested for antiinflammatory activity in rats by adjuvant arthritis test after peroral administration of 50 mg/kg dose. Particulars: route oral. Type of data set: functional.
Data set [4] has as its system Rattus norvegicus. Briefly: Compound was tested for antiinflammatory activity in rats by carrageenam edema test after peroral administration of 200 mg/kg dose; no significant effect. Also on record: dose 200 mg/kg. Type of data set: functional, organism-based. The method in brief: as §1
Data set [5] has as its system Rattus norvegicus. Kind of data set: Compound was tested for antiinflammatory activity in rat by carrageenam edema test after peroral administration of 200 mg/kg dose. Type of data set: functional. Particulars: route oral. The method in brief: as §1
In data set [6] the test system is Rattus norvegicus. Kind of data set: Compound was tested for antiinflammatory activity in rat by adjuvant arthritis test after peroral administration of 50 mg/kg dose; no significant effect. Type of data set: functional, organism-based. Also on record: dose 50 mg/kg.
Data set [7] has as its system Rattus norvegicus. Kind of data set: Compound was tested for antiinflammatory activity in rat by carrageenam edema test after peroral administration of 200 mg/kg dose; no significant effect. It is filed as functional, organism-based. Details: dose 200 mg/kg. A digest of the protocol:
as §1

Data set [8] relates to Rattus norvegicus. Briefly: Compound was tested for antiinflammatory activity in rat by adjuvant arthritis test after peroral administration of 50 mg/kg dose. Particulars: route oral. Type of data set: functional.
The subject of data set [9] is Rattus norvegicus. Kind of data set: Compound was tested for antiinflammatory activity in rats by carrageenam induced pleurisy test at dose of 200 mg/kg, po. It is filed as functional. A digest of the protocol:
(§2)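 Rats were dosed orally (1% acacia gum suspension) at 48, 24 and 1 h before intrapleural carrageenan, per Di Rosa et al. Pleural exudate was assessed 6 h later as % reduction in volume and in leucocytes; N = 8 rats per group; Dunnet's test.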

Data set [10] concerns Rattus norvegicus. Briefly: Compound was tested for antiinflammatory activity in rats by carrageenam induced pleurisy test at dose of 200 mg/kg, po,% reduction in leucocytes. Type of data set: functional. A digest of the protocol:
as §2

Data set [11] has as its system Mus musculus. Kind of data set: Compound was tested for analgesic activity in mice by phenylquinone writhing test at dose of 200 mg/kg, po. It is filed as functional. The method in brief: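 Female mice received the drug orally in 1% acacia gum suspension (20 mL/kg) 1 h before i.p. 0.2 mL of 0.2% phenylquinone. Animals were caged individually and abdominal contractions counted over 20 min after injection; N = 4 mice per group; Dunnet's test.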
In general terms: Writhing tests count abdominal constrictions after an irritant is injected.

Data set [12] can be described thus: Compound was tested for lethal dose in mice after oral administration. It is filed as ADME, organism-based. Particulars: mouse, in vivo. A digest of the protocol:
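CD1 mice of both sexes given single oral dose of compound suspended in 1% acacia gum (20 mL/kg); LD50 calculated by probit method.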

The test system of data set [13] is Rattus norvegicus. Kind of data set: Compound was tested for antiinflammatory activity in rats adjuvant arthritis test after peroral administration of 50 mg/kg dose. Particulars: route oral. It is filed as functional.
For data set [14], the system named is Rattus norvegicus. Kind of data set: Compound was tested for antiinflammatory activity in Rat by carrageenam edema test after peroral administration of 200 mg/kg dose. Type of data set: functional. Particulars: route oral. A digest of the protocol: as §1

Usually inhibition in vivo stands for the percentage by which the read-out fell short of the control. The term LD50 denotes the dose expected to kill half of the subjects tested. The low end stands for a more toxic substance, the high end for a less toxic substance.

In data set [1], `CCNc1ccccc1-c1ccccc1NC(=O)Cc1ccc(O)cc1` yielded an inhibition in vivo at 200 mg/kg of 45%. Further, in data set [2], the inhibition result was “No significant effect”.
In the case of `CNc1ccccc1-c1ccccc1NC(=O)Cc1ccc([N+](=O)[O-])cc1`, the inhibition in vivo at 50 mg/kg in data set [3] was determined as 16%. For the same compound, the inhibition result in data set [4] is “No significant effect”.
Regarding `CN(C)CCNc1ccccc1-c1ccccc1NC(=O)Cc1ccc(N)cc1`, in data set [1], testing at 200 mg/kg gave an inhibition in vivo of 16%. For the same compound, in data set [2], the inhibition result was “No significant effect”.
In data set [5], `CCN(CC)CCNc1ccccc1-c1ccccc1NC(=O)Cc1ccccc1` came in with an inhibition in vivo at 200 mg/kg of 17%. In data set [6], the inhibition result is “No significant effect”.
Turning to `CCN(CC)CCCNc1ccccc1-c1ccccc1NC(=O)Cc1ccc([N+](=O)[O-])cc1`, the inhibition in vivo at 50 mg/kg in [3] is 16%. In [4], the inhibition result was “No significant effect”.
In the case of `CNc1ccccc1-c1ccccc1NC(=O)Cc1ccc(OC)cc1`, in data set [3], the inhibition in vivo at 50 mg/kg stood at 22%. In addition, the inhibition in vivo at 200 mg/kg in data set [1] was found to be 20%.
`CN(C)CCCNc1ccccc1-c1ccccc1NC(=O)Cc1ccc([N+](=O)[O-])cc1`: the inhibition result in [7] is “No significant effect”. The inhibition in vivo at 50 mg/kg in data set [8] worked out at 24%.
On to `CCCCC1C(=O)N(c2ccccc2)N(c2ccccc2)C1=O` [PHENYLBUTAZONE], for which the Reduction in data set [9] is given as 43%; in data set [10], 35%. For the same compound, the figures for the inhibition in vivo at 200 mg/kg in data set [11] and in data set [1] were 45% and 42%, respectively. Also, the LD50 in [12] is 650 mg/kg. Besides, the inhibition in vivo at 50 mg/kg in [13] was 66%.
In the case of `CC(=O)Oc1ccccc1C(=O)O` [ASPIRIN], in data set [3], the inhibition in vivo at 50 mg/kg was 32%. The compound also came in with an inhibition in vivo at 200 mg/kg in data set [1] of 40%.
The compound `COc1ccc(CC(=O)Nc2ccccc2-c2ccccc2NCCN(C)C)cc1` yielded an inhibition in vivo at 200 mg/kg in [1] of 65%. The inhibition entry in data set [2] was “No significant effect”.
Turning to `CN(C)CCCNc1ccccc1-c1ccccc1NC(=O)Cc1ccc(Cl)cc1`, the inhibition in vivo at 50 mg/kg in data set [3] amounted to 30%. The inhibition entry in data set [4] is “No significant effect”.
Take `CCNc1ccccc1-c1ccccc1NC(=O)Cc1ccccc1`: in [1], the inhibition in vivo at 200 mg/kg stood at 30%. The inhibition result in [2] was “No significant effect”.
`CCCNc1ccccc1-c1ccccc1NC(=O)Cc1ccc(Cl)cc1` registered an inhibition in vivo at 200 mg/kg in data set [1] of 33%. Also, the inhibition entry in data set [2] was “No significant effect”.
With `CNc1ccccc1-c1ccccc1NC(=O)Cc1ccc(O)cc1`, in data set [1], testing at 200 mg/kg gave an inhibition in vivo of 17%. Moreover, the inhibition result in [2] is “No significant effect”.
`Nc1ccccc1-c1ccccc1NC(=O)Cc1ccc(O)cc1`: the inhibition in vivo at 200 mg/kg in data set [1] amounted to 37%. Moreover, the inhibition entry in data set [2] was “No significant effect”.
`CN(C)CCNc1ccccc1-c1ccccc1NC(=O)Cc1ccc([N+](=O)[O-])cc1`: the inhibition in vivo at 200 mg/kg in [14] is 54%. Further, in data set [6], the inhibition result is “No significant effect”.
On to `CCN(CC)CCNc1ccccc1-c1ccccc1NC(=O)Cc1ccc([N+](=O)[O-])cc1`, for which the inhibition in vivo at 200 mg/kg in [5] is 54%; in [11] it was 34%. Also, the Reduction came to 48% in data set [9] and 35% in data set [10]. The median lethal dose (LD50) in data set [12] is 1130 mg/kg. The inhibition in vivo at 50 mg/kg in [13] worked out at 33%.
For the compound `CCN(CC)CCCNc1ccccc1-c1ccccc1NC(=O)Cc1ccc(Cl)cc1`, the inhibition in vivo at 50 mg/kg in [3] was determined as 29%. Besides, the inhibition result in [4] is “No significant effect”.
As for `COc1ccc(CC(=O)Nc2ccccc2-c2ccccc2NCCCN(C)C)cc1`, at 200 mg/kg the inhibition in vivo in [1] was 16%. Further, in [2], the inhibition entry is “No significant effect”.
In data set [1], `CCN(CC)CCNc1ccccc1-c1ccccc1NC(=O)Cc1ccc(N)cc1` returned an inhibition in vivo at 200 mg/kg of 33%. The inhibition result in data set [2] was “No significant effect”.

The values above are taken from ChEMBL document CHEMBL1121840, “Synthesis and antiinflammatory activity of 2,2'-diaminobiphenyl derivatives” (J Med Chem, 1981).
